Data taken from ChEMBL document CHEMBL4118021, “Studies of TAK1-centered polypharmacology with novel covalent TAK1 inhibitors” (Bioorg Med Chem, 2017).
Active and inactive are the calls of the source.

Experiments:
Format in all cases: cell-based
[1] = target: 14-3-3 protein epsilon (Homo sapiens) (UniProt P62258); experiment: Binding affinity to YWHAE in human NCI-H23 cells at 1 uM by mass spectrometry based pull down assay
[2] = target: Transmembrane protein 263 (Homo sapiens) (UniProt Q8WUH6); experiment: Binding affinity to TMEM263 in human NCI-H23 cells at 1 uM by mass spectrometry based pull down assay
[3] = target: Eukaryotic translation initiation factor 3 subunit I (Homo sapiens) (UniProt Q13347); experiment: Binding affinity to EIF3I in human NCI-H23 cells at 1 uM by mass spectrometry based pull down assay
[4] = target: 80S Ribosome (Homo sapiens) (UniProt P08865+P42677+P62753+P15880+P23396+P61247+P62701+P22090+P46782+P62081+P62241+P46781+P46783+P62280+P25398+P62277+P62263+P62841+P62244+P62249+P08708+P62269+P39019+P60866+P63220+P62266+P62847+P62851+P62854+P62979+P62857+P62273+P62861+P39023+P36578+P46777+Q02878+P18124+P62424+P62917+P32969+P27635+P62906+P62913+P30050+P26373+P40429+P50914+P61313+P18621+Q07020+Q02543+P84098+P46778+P35268+P62829+P62750+P83731+P61254+P61353+P46776+P46779+P47914+P62888+P62899+P62910+P49207+P42766+P18077+Q9Y3U8+P83881+P61927+P61513+P63173+P62891+P62945+P05388+P05386); experiment: Binding affinity to RPL26 in human NCI-H23 cells at 1 uM by mass spectrometry based pull down assay
[5] = target: Glutamate--cysteine ligase regulatory subunit (Homo sapiens) (UniProt P48507); experiment: Binding affinity to GCLM in human NCI-H23 cells at 1 uM by mass spectrometry based pull down assay
[6] = target: Dual specificity mitogen-activated protein kinase kinase 1 (Homo sapiens) (UniProt Q02750); experiment: Binding affinity to MAP2K1 in human NCI-H23 cells at 1 uM by mass spectrometry based pull down assay
[7] = target: Protein NipSnap homolog 1 (Homo sapiens) (UniProt Q9BPW8); experiment: Binding affinity to NIPSNAP1 in human NCI-H358 cells at 1 uM by mass spectrometry based pull down assay
[8] = target: Trifunctional enzyme subunit alpha, mitochondrial (Homo sapiens) (UniProt P40939); experiment: Binding affinity to HADHA in human NCI-H358 cells at 1 uM by mass spectrometry based pull down assay
[9] = target: T1, Serine/threonine-protein kinase Nek9 (Homo sapiens) (UniProt Q8TD19); experiment: Binding affinity to NEK9 in human NCI-H358 cells at 1 uM by mass spectrometry based pull down assay
T1 sequence (whole entry): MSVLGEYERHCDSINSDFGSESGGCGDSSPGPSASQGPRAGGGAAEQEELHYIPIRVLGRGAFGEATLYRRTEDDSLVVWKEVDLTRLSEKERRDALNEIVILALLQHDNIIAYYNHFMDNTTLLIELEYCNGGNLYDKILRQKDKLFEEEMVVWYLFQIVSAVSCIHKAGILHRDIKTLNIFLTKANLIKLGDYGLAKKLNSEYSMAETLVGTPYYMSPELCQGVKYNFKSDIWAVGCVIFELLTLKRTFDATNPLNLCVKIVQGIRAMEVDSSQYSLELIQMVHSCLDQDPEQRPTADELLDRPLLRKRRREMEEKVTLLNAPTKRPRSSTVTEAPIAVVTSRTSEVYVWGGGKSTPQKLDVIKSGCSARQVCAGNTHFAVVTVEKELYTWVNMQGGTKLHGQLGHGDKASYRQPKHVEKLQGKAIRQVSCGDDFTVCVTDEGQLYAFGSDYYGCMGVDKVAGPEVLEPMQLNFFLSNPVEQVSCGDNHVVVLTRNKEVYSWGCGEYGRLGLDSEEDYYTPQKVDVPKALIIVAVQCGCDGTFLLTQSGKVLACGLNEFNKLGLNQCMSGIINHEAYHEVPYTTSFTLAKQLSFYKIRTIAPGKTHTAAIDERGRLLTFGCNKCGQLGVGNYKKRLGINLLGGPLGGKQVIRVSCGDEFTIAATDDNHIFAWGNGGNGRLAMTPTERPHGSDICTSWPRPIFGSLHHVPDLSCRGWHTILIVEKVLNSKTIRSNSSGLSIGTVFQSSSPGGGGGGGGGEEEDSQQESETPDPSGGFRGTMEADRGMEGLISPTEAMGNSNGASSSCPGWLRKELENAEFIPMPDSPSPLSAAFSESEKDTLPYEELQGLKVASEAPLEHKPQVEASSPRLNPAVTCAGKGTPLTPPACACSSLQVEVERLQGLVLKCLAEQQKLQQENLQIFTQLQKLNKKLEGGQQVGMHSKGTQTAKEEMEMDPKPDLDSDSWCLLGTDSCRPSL

[10] = target: T2, Dual specificity mitogen-activated protein kinase kinase 6 (Homo sapiens) (UniProt P52564); experiment: Binding affinity to MAP2K6 in human NCI-H358 cells at 1 uM by mass spectrometry based pull down assay
T2 sequence (whole entry): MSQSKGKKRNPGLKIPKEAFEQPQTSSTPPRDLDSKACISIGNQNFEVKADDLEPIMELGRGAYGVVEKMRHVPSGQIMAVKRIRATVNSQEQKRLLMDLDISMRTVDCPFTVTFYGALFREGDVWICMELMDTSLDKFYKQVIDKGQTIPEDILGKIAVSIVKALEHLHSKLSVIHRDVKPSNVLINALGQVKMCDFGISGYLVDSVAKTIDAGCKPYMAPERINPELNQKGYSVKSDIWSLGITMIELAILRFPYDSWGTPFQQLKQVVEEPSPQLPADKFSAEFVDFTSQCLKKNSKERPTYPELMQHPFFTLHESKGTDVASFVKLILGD

[11] = target: V-type proton ATPase catalytic subunit A (Homo sapiens) (UniProt P38606); experiment: Binding affinity to ATP6V1A in human NCI-H358 cells at 1 uM by mass spectrometry based pull down assay
[12] = target: Long-chain-fatty-acid--CoA ligase 1 (Homo sapiens) (UniProt P33121); experiment: Binding affinity to ACSL1 in human NCI-H358 cells at 1 uM by mass spectrometry based pull down assay
Summary of the method: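 NCI-H23 or NCI-H358 cells were grown and lysed. Lysates were incubated overnight at 4 °C with 1 μM biotinylated covalent probe or DMSO, then pulled down on streptavidin beads. Proteins were run on polyacrylamide gels and stained with Coomassie. Bands were excised, digested and identified by mass spectrometry.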

[13] = target: General vesicular transport factor p115 (Homo sapiens) (UniProt O60763); experiment: Binding affinity to USO1 in human NCI-H358 cells at 1 uM by mass spectrometry based pull down assay
Vinculin (Homo sapiens) = Vinculin (Homo sapiens) (UniProt P18206); experiment: Binding affinity to VCL in human NCI-H358 cells at 1 uM by mass spectrometry based pull down assay

Measured: Activity

Trifunctional enzyme subunit alpha, mitochondrial (Homo sapiens), sequence (P40939 whole entry): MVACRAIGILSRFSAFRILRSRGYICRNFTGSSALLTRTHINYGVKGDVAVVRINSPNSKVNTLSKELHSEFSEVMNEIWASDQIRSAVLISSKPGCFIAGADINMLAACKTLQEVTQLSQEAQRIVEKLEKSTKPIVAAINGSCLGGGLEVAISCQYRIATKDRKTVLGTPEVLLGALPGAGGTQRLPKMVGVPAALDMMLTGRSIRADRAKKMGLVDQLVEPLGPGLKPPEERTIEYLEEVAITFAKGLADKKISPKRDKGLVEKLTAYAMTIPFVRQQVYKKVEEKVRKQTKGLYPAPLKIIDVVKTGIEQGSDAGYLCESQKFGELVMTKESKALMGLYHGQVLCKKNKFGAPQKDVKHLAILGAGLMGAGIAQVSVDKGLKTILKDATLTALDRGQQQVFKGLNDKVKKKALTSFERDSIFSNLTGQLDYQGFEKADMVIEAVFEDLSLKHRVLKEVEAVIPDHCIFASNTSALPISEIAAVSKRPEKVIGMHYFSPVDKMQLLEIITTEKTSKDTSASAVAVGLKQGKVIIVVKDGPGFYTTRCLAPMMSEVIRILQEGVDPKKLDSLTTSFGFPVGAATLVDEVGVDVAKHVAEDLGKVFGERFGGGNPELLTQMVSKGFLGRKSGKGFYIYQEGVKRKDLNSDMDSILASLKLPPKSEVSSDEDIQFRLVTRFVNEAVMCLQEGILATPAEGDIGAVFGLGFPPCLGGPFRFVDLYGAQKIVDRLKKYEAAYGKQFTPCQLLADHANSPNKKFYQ
Protein NipSnap homolog 1 (Homo sapiens), sequence (Q9BPW8 whole entry): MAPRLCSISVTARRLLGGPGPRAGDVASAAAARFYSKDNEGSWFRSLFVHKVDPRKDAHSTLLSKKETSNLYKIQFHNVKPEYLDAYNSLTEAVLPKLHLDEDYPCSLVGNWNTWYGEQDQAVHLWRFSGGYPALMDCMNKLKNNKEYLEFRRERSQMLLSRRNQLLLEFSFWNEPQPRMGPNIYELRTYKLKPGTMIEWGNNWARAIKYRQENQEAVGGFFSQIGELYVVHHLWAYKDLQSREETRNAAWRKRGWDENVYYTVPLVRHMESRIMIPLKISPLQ
V-type proton ATPase catalytic subunit A (Homo sapiens), sequence (P38606 whole entry): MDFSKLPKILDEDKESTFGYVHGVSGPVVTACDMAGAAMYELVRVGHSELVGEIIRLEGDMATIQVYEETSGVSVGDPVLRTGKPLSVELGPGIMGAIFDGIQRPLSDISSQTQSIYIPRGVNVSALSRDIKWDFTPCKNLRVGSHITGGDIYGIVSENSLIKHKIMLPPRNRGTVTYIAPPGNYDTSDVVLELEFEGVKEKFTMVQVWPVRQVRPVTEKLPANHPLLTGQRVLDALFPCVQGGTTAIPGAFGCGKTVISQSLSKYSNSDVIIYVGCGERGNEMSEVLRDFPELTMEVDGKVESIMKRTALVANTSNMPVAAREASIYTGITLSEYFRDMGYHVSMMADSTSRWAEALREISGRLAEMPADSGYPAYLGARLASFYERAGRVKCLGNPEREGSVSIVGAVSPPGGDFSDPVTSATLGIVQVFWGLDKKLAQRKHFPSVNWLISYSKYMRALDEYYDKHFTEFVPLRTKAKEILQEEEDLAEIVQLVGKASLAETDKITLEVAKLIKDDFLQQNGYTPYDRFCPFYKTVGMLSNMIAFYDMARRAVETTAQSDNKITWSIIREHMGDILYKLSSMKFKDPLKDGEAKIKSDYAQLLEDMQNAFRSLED
Dual specificity mitogen-activated protein kinase kinase 1 (Homo sapiens), sequence (Q02750 whole entry): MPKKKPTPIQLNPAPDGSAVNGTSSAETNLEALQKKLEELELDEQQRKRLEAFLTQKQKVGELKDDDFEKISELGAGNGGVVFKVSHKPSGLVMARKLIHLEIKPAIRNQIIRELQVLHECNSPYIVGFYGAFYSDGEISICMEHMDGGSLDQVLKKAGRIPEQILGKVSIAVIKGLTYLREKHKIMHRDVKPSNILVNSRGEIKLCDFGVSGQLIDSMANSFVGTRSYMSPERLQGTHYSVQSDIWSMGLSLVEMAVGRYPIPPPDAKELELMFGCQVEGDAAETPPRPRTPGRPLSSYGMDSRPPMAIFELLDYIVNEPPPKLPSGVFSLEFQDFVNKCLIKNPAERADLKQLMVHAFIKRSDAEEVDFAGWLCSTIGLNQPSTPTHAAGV
Long-chain-fatty-acid--CoA ligase 1 (Homo sapiens), sequence (P33121 whole entry): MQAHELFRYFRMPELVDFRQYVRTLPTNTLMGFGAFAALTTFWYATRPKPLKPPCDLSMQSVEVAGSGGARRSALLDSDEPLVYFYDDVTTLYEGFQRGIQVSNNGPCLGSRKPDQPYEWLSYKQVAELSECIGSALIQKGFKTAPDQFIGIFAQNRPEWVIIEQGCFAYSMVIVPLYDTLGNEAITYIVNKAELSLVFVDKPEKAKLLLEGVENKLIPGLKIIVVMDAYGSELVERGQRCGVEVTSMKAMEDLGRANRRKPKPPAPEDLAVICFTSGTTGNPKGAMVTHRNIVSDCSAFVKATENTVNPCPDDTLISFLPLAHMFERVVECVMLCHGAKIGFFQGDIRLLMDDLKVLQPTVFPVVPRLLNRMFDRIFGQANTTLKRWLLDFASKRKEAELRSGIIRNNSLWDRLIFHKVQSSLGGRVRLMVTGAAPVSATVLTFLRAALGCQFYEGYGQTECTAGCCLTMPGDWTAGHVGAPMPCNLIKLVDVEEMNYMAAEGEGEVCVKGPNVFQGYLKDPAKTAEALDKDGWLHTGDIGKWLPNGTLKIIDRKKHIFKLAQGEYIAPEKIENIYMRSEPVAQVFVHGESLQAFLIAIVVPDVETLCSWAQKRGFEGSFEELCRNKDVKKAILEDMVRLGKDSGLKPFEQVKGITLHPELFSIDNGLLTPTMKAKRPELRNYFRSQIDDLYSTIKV
14-3-3 protein epsilon (Homo sapiens), sequence (P62258 whole entry): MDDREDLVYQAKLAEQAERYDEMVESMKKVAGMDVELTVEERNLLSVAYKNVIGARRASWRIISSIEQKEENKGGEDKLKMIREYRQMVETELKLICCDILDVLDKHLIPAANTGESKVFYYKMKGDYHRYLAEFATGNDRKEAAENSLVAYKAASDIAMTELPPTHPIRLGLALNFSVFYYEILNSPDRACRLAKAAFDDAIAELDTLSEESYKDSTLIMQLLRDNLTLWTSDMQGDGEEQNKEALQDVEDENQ
Glutamate--cysteine ligase regulatory subunit (Homo sapiens), sequence (P48507 whole entry): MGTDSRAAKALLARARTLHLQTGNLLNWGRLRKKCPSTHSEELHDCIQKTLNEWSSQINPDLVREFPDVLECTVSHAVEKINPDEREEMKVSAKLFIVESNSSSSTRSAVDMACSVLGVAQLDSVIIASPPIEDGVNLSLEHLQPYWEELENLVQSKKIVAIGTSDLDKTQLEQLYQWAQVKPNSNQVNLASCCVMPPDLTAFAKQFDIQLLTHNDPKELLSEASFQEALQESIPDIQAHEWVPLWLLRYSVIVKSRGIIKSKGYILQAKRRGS
Eukaryotic translation initiation factor 3 subunit I (Homo sapiens), sequence (Q13347 whole entry): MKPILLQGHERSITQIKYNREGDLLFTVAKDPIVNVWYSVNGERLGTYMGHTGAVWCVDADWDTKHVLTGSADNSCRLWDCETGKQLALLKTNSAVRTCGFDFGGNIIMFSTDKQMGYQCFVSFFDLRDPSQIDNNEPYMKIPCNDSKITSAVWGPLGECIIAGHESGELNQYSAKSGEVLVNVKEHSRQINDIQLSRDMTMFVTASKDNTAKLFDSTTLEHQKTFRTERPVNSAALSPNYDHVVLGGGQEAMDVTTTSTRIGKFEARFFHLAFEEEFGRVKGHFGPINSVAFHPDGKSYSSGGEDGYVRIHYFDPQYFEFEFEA
General vesicular transport factor p115 (Homo sapiens), sequence (O60763 whole entry): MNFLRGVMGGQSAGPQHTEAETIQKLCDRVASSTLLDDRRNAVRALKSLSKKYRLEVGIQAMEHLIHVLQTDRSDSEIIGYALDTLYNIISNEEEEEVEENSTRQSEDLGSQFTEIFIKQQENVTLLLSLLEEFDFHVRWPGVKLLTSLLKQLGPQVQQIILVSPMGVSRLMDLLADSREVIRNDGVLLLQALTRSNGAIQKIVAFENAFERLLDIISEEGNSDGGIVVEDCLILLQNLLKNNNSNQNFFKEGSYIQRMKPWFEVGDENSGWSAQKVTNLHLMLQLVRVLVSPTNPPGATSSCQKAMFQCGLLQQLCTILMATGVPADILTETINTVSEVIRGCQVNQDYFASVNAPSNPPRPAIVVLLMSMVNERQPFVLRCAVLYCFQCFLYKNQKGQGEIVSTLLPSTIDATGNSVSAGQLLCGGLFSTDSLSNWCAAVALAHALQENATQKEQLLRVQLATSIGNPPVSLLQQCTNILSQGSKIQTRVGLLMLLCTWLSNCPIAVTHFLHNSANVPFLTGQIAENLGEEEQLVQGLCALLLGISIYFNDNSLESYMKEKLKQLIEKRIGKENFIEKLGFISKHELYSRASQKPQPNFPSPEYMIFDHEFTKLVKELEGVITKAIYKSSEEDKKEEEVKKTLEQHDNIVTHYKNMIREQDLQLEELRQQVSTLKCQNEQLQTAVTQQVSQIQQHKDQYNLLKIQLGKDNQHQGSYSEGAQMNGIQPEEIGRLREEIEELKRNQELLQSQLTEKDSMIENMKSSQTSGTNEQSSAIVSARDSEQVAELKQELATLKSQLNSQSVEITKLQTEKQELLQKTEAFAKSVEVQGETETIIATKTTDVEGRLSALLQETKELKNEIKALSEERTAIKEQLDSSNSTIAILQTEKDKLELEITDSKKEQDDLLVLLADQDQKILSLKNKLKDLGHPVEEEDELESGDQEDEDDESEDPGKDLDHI

C=CC(=O)Nc1ccccc1Nc1nc(Nc2ccc(N3CCN(CCOCCOCCOCCNC(=O)CCCC[C@@H]4SC[C@@H]5NC(=O)N[C@@H]54)CC3)cc2)ncc1Cl
active: [1] | [2] | [3] | [4] | [5] | [6] | [7] | [8] | [9] | [10] | [11] | [12] | [13] | Vinculin (Homo sapiens)
